Experimental data published in ChEMBL document CHEMBL3272174, “Molecular structural effects involved in the interaction of quinolinemethanolamines with DNA. Implications for antimalarial action” (1977).
Blank lines part the entries; values can stand above or below the compound they belong to. The source made the active and inactive calls.

How the values were obtained:
[1] = test system: Plasmodium berghei; assay: Antimalarial activity against Plasmodium berghei infected in mouse assessed as increase in mean survival time at 640 mg/kg measured after 60 days post infection relative to control; format: functional
How it was run: (§1)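 Tested at Walter Reed Army Institute of Research (communicated data) in mice infected with P. berghei. Five mice per test. Read-out is the increase in mean survival time (ΔMST, days) over the control group. Activity is defined as ΔMST above 6.1 days. Cure (C) is scored when at least one of the five mice survives to 60 days postinfection.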

[2] = test system: Calf thymus DNA; assay: Binding affinity to calf thymus DNA assessed as melting temperature at 10^-4 M by thermal denaturation assay; format: nucleic-acid assay; conditions: Bos taurus
How it was run: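 Calf thymus DNA dissolved in standard buffer (3.8×10^-3 M NaH2PO4, 5×10^-4 M EDTA, pH 7.0, ionic strength 0.0095) and dialyzed against it. Thermal denaturation: DNA at 10^-4 M (nucleotide equivalents), drug at 10^-4 M. Absorbance recorded as a function of temperature in stoppered 1.0-cm quartz cuvettes, with a thermistor in the cell block.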

[3] = test system: Plasmodium berghei; assay: Antimalarial activity against Plasmodium berghei infected in mouse assessed as increase in mean survival time at 320 mg/kg measured after 60 days post infection relative to control; format: functional; how it was run: as §1
[4] = test system: Escherichia coli; assay: Binding affinity to closed circular superhelical Escherichia coli ColE1 DNA by viscometric titrations
[5] = test system: Plasmodium berghei; assay: Antimalarial activity against Plasmodium berghei infected in mouse assessed as increase in mean survival time at 80 mg/kg measured after 60 days post infection relative to control; format: functional; how it was run: as §1
[6] = test system: Plasmodium berghei; assay: Antimalarial activity against Plasmodium berghei infected in mouse assessed as increase in mean survival time at 160 mg/kg measured after 60 days post infection relative to control; format: functional; how it was run: as §1
[7] = test system: Calf thymus DNA; assay: Binding affinity to sonicated calf thymus DNA by viscometric titrations; format: nucleic-acid assay; conditions: Bos taurus
How it was run: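 Sonicated calf thymus DNA (1.0-3.0 mL) titrated with small aliquots of concentrated drug stock in a semimicro Ubbelohde dilution viscometer at 25 °C, in standard buffer. Volume change stayed at or below 3%, and DNA dilution was corrected. Reduced specific viscosity ratio plotted against drug/nucleotide molar ratio.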

[8] = test system: Calf thymus DNA; assay: Binding affinity to sonicated calf thymus DNA at 10^-3 M by spectroscopy; format: nucleic-acid assay; conditions: Bos taurus
How it was run: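 Difference spectra: sonicated calf thymus DNA (2.3×10^-3 M) and drug (3.5×10^-4 M) in standard pH 7.0 phosphate/EDTA buffer were loaded in separate compartments of 10-mm tandem cells to set a baseline. Equal volumes were then mixed and read against the separated solutions.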

[9] = test system: Plasmodium berghei; assay: Antimalarial activity against Plasmodium berghei infected in mouse assessed as increase in mean survival time at 40 mg/kg measured after 60 days post infection relative to control; format: functional; how it was run: as §1
[10] = test system: Escherichia coli; assay: Inhibition of Escherichia coli RNA polymerase assessed as reduction in RNA transcription at compound/DNA molar ratio of 1
[11] = test system: Plasmodium berghei; assay: Antimalarial activity against Plasmodium berghei infected in mouse assessed as increase in mean survival time at 80 to 640 mg/kg measured after 60 days post infection relative to control; format: functional, organism-based
[12] = test system: Calf thymus DNA; assay: Binding affinity to calf thymus DNA assessed as melting temperature at 10^-5 M by thermal denaturation assay; format: nucleic-acid assay; conditions: Bos taurus
How it was run: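 Thermal melting of dialyzed calf thymus DNA (10^-4 M nucleotide) with drug at 10^-5 M, in standard phosphate/EDTA buffer at pH 7.0. Absorbance followed against temperature in 1.0-cm stoppered quartz cuvettes, with temperature monitored by a cell-block thermistor.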

Activity [4]: inactive
Structure (SMILES): NCCCCN

Activity [4]: inactive
Activity [7]: Active
Tm [12]: 75 °C
Structure (SMILES): CCN(CC)CCCC(C)Nc1ccnc2cc(Cl)ccc12 (configuration not stated)

Activity [4]: Active
Activity [7]: Active
Tm [12]: 88 °C
Structure (SMILES): CCN(CC)CCCC(C)Nc1c2ccc(Cl)cc2nc2ccc(OC)cc12 (configuration not stated)

The remaining lines, values behind:

Structure (SMILES): NC(=O)c1cc(C(O)C2CCCCN2)c2cccc(C(F)(F)F)c2n1 (configuration not stated)
fold change (FC) [1]: 7.9
Tm [2]: 64.9 °C
fold change (FC) [3]: 0.7
Activity [4]: inactive
fold change (FC) [5]: 0.3
fold change (FC) [6]: 0.5
Activity [7]: Active
Activity [8]: Active
fold change (FC) [9]: 0.3

Structure (SMILES): COc1cccc2c1C(=O)c1c(O)c3c(c(O)c1C2=O)C[C@@](O)(C(C)=O)C[C@@H]3O[C@H]1C[C@H](N)[C@H](O)[C@H](C)O1
Activity [10]: Active

Structure (SMILES): O[C@@H](c1cc(C(F)(F)F)nc2c(C(F)(F)F)cccc12)[C@H]1CCCCN1 (relative stereo)
Tm [2]: 63 °C
Activity [4]: inactive
Activity [11]: Active
Activity [7]: inactive
Activity [10]: inactive
Activity [8]: Active

Structure (SMILES): C=C[C@H]1CN2CC[C@H]1C[C@H]2[C@H](O)c1ccnc2ccc(OC)cc12
Tm [2]: 66.3 °C
Activity [7]: Active
Activity [8]: Active

Structure (SMILES): OC(c1cc(C(F)(F)F)nc2c(F)cccc12)C1CCCCN1 (configuration not stated)
Tm [2]: 61.5 °C
fold change (FC) [3]: 7.1
Activity [4]: inactive
fold change (FC) [5]: 4.1
Activity [7]: inactive
Activity [8]: Active
